# Legend:
# [1] = target: Chitin synthase 1 (Candida albicans) (UniProt P23316); assay: (§1) Concentration at which chitin synthetase is inhibited by 50%
# Outline: (§2)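 Mixed membrane (particulate) fraction from C. albicans H-317 was the enzyme source. Chitin synthetase activity was measured with and without polyoxin compounds as incorporation of N-acetylglucosamine into chitin. ID50 is the concentration giving 50% inhibition.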
# Candida albicans [2] = assay: Compound was tested for hydrolysis by Candida albicans H-317 extract; (+) Indicates compound was hydrolyzed by C. albicans H-317 extract; format: functional
# Outline: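 Cell extract of C. albicans H-317 (100 μL at 200 μg protein/mL) incubated at 37 °C with polyoxin compound (100 μL of 1 μg/mL) plus 300 μL water. Hydrolysis monitored by reversed-phase HPLC, absorbance at 254 nm.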
# Candida albicans [3] = assay: Percent inhibition of transport of (Leu)2 into Candida albicans H-317; format: functional; set-up: concentration or dose not given beside the values
# Outline: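 H-317 cells grown in yeast nitrogen base with isoleucine (0.5%) as nitrogen source, harvested at 8×10^6 cells/mL, and washed. Cells in 2% glucose were warmed 10 min at 37 °C, then mixed with pH 5.5 citrate (10 mM)-KH2PO4 (10 mM) buffer containing labeled dileucine (5.6×10^-5 M, 44 μCi/μmol). Analogue was present at 10-fold molar excess. Samples were filtered at 0-4 min and counted; uptake rate was expressed as nmol/mg dry weight/min.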
# Candida albicans [4] = assay: Percent inhibition of transport of (Met)3 into Candida albicans H-317; format: functional; set-up: concentration or dose not given beside the values
# Outline: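 H-317 cells grown in yeast nitrogen base with isoleucine (0.5%) as nitrogen source, washed, and prewarmed 10 min at 37 °C in 2% glucose. Cells were mixed with pH 3.5 citrate (10 mM)-KH2PO4 (10 mM) buffer containing labeled trimethionine (2.9×10^-5 M, 1 μCi/μmol). Analogue was added at 10-fold molar excess. Filtered samples were taken at 0, 1, 2, 3 and 4 min and counted by scintillation; rate was expressed as nmol/mg dry cells/min.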
# Candida albicans [5] = assay: Minimum inhibitory concentration against the growth of Candida albicans 124 strain; format: functional
# Outline: (§3)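 Cells grown in yeast nitrogen base with ammonium sulfate (0.5%) as nitrogen source, 24-48 h at 37 °C. MIC is the lowest drug concentration producing 5% morphologically aberrant cells, scored by microscopy.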
# Candida albicans [6] = assay: Minimum inhibitory concentration against the growth of Candida albicans 124 NIK strain; format: functional; outline: as §3
# Candida albicans [7] = assay: Minimum inhibitory concentration against the growth of Candida albicans H-317 strain; format: functional; outline: as §3
# [8] = target: Chitin synthase 1 (Candida albicans) (UniProt P23316); assay: as §1; format: functional; outline: as §2
# [9] = Candida albicans, read-out: MIC
# Sequence of Chitin synthase 1 (Candida albicans) (P23316 whole entry, looked up): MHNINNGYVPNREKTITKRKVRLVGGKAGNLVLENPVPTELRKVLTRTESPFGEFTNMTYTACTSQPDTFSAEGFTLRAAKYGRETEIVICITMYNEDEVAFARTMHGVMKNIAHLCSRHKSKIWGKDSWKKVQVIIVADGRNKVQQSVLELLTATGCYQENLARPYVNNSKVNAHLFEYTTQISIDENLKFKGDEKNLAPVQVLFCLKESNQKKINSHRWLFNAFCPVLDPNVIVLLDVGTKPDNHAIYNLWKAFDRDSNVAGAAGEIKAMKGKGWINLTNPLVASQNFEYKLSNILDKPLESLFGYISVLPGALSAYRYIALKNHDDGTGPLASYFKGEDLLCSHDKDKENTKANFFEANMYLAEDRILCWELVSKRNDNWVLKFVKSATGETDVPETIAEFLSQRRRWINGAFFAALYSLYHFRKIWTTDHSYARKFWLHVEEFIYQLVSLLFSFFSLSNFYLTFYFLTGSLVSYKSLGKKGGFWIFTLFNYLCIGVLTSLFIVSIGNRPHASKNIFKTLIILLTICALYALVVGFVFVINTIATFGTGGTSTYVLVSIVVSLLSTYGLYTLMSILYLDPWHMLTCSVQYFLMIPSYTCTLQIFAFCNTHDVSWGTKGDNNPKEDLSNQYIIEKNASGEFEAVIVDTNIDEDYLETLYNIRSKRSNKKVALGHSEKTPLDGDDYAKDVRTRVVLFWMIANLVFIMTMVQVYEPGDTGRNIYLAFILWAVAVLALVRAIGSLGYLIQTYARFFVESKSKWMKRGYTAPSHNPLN
SMILES,ID50 [1] [µg/mL],MIC (Candida albicans [6]; [9]) [µg/mL],MIC (Candida albicans [7]; [9]) [µg/mL],MIC (Candida albicans [5]; [9]) [µg/mL],Inhibition (Candida albicans [3]) [%],Inhibition (Candida albicans [4]) [%],further results
CCCCCCC(N)C(=O)NC(C(=O)O)[C@H]1O[C@@H](n2ccc(=O)[nH]c2=O)[C@H](O)[C@@H]1O (stereo in doubt; 3b) [listing 1 of 2 here],> 50,–,–,–,–,–,–
CCCCCCC(N)C(=O)NC(C(=O)O)[C@H]1O[C@@H](n2ccc(=O)[nH]c2=O)[C@H](O)[C@@H]1O (stereo in doubt; 3a) [listing 1 of 2 here],2,–,–,–,–,–,Hydrolysis (Candida albicans [2]): (+)
NC(=O)OCC(O)C(O)C(N)C(=O)NC(C(=O)O)[C@H]1O[C@@H](n2cc(C(=O)O)c(=O)[nH]c2=O)[C@H](O)[C@@H]1O (stereo partly drawn),2,320,640,320,5,10,–
CCCCCCC(N)C(=O)NC(C(=O)O)[C@H]1O[C@@H](n2ccc(=O)[nH]c2=O)[C@H](O)[C@@H]1O (stereo in doubt; 3b) [listing 2 of 2 here],–,–,–,–,14,10,MIC (Candida albicans [5]): >320 µg/mL; MIC (Candida albicans [6]): >320 µg/mL; MIC (Candida albicans [7]): >320 µg/mL
CCCCCCCCCCCCCCC(N)C(=O)NC(C(=O)O)[C@H]1O[C@@H](n2ccc(=O)[nH]c2=O)[C@H](O)[C@@H]1O (stereo in doubt; 5a) [listing 2 of 2 here],–,–,–,–,56,–,–
NC(C(=O)O)[C@H]1O[C@@H](n2ccc(=O)[nH]c2=O)[C@H](O)[C@@H]1O (stereo partly drawn),–,> 640,> 640,> 640,–,3,ID50 [8]: > 100 µg/mL

# Second part, led by results:
ID50 [1] [µg/mL],MIC (Candida albicans [6]; [9]) [µg/mL],MIC (Candida albicans [7]; [9]) [µg/mL],MIC (Candida albicans [5]; [9]) [µg/mL],SMILES,Inhibition (Candida albicans [3]) [%],Inhibition (Candida albicans [4]) [%],further results
10,–,–,–,CCCCCCCCCCCCCCC(N)C(=O)NC(C(=O)O)[C@H]1O[C@@H](n2ccc(=O)[nH]c2=O)[C@H](O)[C@@H]1O (stereo in doubt; 5b) [listing 1 of 2 here],–,–,–
–,640,160,–,CCCCCCC(N)C(=O)NC(C(=O)O)[C@H]1O[C@@H](n2ccc(=O)[nH]c2=O)[C@H](O)[C@@H]1O (stereo in doubt; 3a) [listing 2 of 2 here],71,6,MIC (Candida albicans [5]): 80 µg/mL
0.3,80,80,40,CCCCCCCCCCC(N)C(=O)NC(C(=O)O)[C@H]1O[C@@H](n2ccc(=O)[nH]c2=O)[C@H](O)[C@@H]1O (stereo partly drawn),87,0,–
–,> 320,> 320,> 320,CCCCCCCCCCCCCCC(N)C(=O)NC(C(=O)O)[C@H]1O[C@@H](n2ccc(=O)[nH]c2=O)[C@H](O)[C@@H]1O (stereo in doubt; 5b) [listing 2 of 2 here],83,10,–
> 100,–,–,–,CCCCCCCCCCCCCCC(N)C(=O)NC(C(=O)O)[C@H]1O[C@@H](n2ccc(=O)[nH]c2=O)[C@H](O)[C@@H]1O (stereo in doubt; 5a) [listing 1 of 2 here],–,–,–

# Source: ChEMBL document CHEMBL1124064, “Synthesis and anticandidal properties of polyoxin L analogues containing alpha-amino fatty acids” (1988)
